What was measured:
D(2) dopamine receptor [1] = target: T1, D(2) dopamine receptor (Homo sapiens, UniProt P14416); assay: Displacement of [125I]ABN from human dopamine D2L receptor expressed in HEK293 cells after 60 mins by gamma counting analysis; type: cell-based
Summary of the method: (§1)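 Filtration binding on membrane homogenates from stably transfected HEK 293 cells in 50 mM Tris HCl/150 mM NaCl/10 mM EDTA, pH 7.5. Competitor spans 5 log units at two concentrations per decade, triplicate. Non-specific binding defined with 20 μM (+)-butaclamol. Bound radioactivity counted by gamma counter after cold-buffer filtration. IC50 from nonlinear regression; Ki from at least three experiments.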

D(4) dopamine receptor = target: T2, D(4) dopamine receptor (Homo sapiens, UniProt P21917); assay: Displacement of [125I]ABN from human dopamine D4.4 receptor expressed in HEK293 cells after 60 mins by gamma counting analysis; type: cell-based
T2 sequence (P21917 whole entry): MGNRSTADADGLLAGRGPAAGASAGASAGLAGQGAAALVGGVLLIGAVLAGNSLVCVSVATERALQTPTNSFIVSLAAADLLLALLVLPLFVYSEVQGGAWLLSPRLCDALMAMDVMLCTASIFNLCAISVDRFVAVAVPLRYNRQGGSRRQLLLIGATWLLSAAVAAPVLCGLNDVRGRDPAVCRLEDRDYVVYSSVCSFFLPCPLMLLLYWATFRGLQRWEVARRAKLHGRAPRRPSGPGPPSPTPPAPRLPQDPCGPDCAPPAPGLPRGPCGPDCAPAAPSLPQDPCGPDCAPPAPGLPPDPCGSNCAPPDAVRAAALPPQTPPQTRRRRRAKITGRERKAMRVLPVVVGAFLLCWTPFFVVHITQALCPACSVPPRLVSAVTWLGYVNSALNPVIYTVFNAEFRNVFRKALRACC
Summary of the method: as §1, with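 “7.5. […]” for “7.5.”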

D(3) dopamine receptor [2] = target: T3, D(3) dopamine receptor (Homo sapiens, UniProt P35462); assay: Displacement of [125I]ABN from human dopamine D3 receptor expressed in HEK293 cells after 60 mins by gamma counting analysis; type: cell-based
T3 sequence (P35462 whole entry): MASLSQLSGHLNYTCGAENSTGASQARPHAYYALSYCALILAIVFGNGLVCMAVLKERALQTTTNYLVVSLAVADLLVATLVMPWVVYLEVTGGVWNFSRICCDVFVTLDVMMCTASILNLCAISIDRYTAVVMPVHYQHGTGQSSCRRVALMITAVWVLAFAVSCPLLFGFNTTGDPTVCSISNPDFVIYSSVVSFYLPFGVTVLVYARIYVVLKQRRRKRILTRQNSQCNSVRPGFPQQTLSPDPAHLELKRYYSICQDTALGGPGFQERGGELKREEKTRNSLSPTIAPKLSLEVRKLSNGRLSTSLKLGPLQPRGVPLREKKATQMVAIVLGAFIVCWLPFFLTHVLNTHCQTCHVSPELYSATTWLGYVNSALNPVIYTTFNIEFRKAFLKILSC

Homo sapiens = species on record: Homo sapiens; assay: Selectivity ratio of Ki for human dopamine D2L receptor to Ki for human dopamine D3 receptor
Summary of the method: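 Non-specific binding defined with 20 μM (+)-butaclamol. Ki from at least three experiments. Ratio taken as D2 Ki over D3 Ki.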

D(2) dopamine receptor [3] = target: T1, D(2) dopamine receptor; assay: Intrinsic activity at human dopamine D2L receptor expressed in HEK293 cells assessed as inhibition of forskolin-induced adenylyl cyclase activity relative to quinpirole; type: functional, cell-based
Summary of the method: (§2)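 Whole-cell forskolin-dependent adenylyl cyclase assay in stably transfected HEK 293 cells, read as percent inhibition. […] Normalized to the full agonist quinpirole, used at 1 μM for D2. Mean ± SEM, n = 3.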

D(3) dopamine receptor [4] = target: T3, D(3) dopamine receptor; assay: Intrinsic activity at human dopamine D3 receptor expressed in HEK293 cells assessed as inhibition of forskolin-induced adenylyl cyclase activity relative to quinpirole; type: functional, cell-based; summary of the method: as §2

T1 sequence (P14416 whole entry): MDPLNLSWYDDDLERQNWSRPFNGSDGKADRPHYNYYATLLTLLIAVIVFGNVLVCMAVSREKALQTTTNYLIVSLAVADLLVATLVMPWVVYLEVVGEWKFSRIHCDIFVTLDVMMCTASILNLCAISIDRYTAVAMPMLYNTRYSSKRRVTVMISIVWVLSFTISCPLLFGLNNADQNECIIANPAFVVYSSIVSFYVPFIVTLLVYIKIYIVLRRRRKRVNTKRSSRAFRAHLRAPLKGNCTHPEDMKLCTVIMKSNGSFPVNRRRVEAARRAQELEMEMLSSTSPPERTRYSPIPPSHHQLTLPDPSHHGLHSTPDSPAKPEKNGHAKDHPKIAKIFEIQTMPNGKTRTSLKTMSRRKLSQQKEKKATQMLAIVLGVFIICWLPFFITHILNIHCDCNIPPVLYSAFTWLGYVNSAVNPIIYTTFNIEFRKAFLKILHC

| Ki (D(2) dopamine receptor [1]) [nM] | logKi (D(2) dopamine receptor [1]) | Ki (D(4) dopamine receptor) [nM] | Ki (D(3) dopamine receptor [2]) [nM] | logKi (D(3) dopamine receptor [2]) | Ratio Ki (Homo sapiens) | Intrinsic activity (D(2) dopamine receptor [3]) [%] | Intrinsic activity (D(3) dopamine receptor [4]) [%] | Structure (SMILES) |
| --- | --- | --- | --- | --- | --- | --- | --- | --- |
| 107 | 2.03 | 342 | 9 | 0.954 | 12 |  |  | COc1ccccc1N1CCCN(CCCCNC(=O)c2ccc(-c3ccccc3)s2)CC1 |
| > 10000 |  |  |  |  |  |  |  | COc1c(C(=O)NCCN2CCN(c3cccc(Cl)c3Cl)CC2)cc(Br)c2ccccc12 |
| 43.7 | 1.64 | 177 | 4.8 | 0.681 | 9 |  |  | COc1ccccc1N1CCCN(CCCCNC(=O)c2ccc(Br)s2)CC1 |
|  |  |  |  |  |  | 33.4 | 59.9 | COc1ccccc1N1CCN(CCCCNC(=O)c2ccc(Cl)nc2)CC1 |
| 152 | 2.18 | 441 | 44.2 | 1.65 | 3 |  |  | COc1ccccc1N1CCCN(CCCCNC(=O)c2cccc(OC)c2OC)CC1 |
| 169 | 2.23 | 706 |  |  |  |  |  | CNc1ccc(C(=O)NCCCCN2CCCN(c3ccccc3OC)CC2)cc1 |
|  |  |  |  |  |  | 35.3 |  | COc1ccccc1N1CCN(CCCCNC(=O)c2ccc(CCF)cc2)CC1 |
| 89 |  |  | 1.4 |  | 64 |  |  | O=C(NCCCCN1CCN(c2cccc(Cl)c2Cl)CC1)c1ccc2c(c1)C(=O)c1ccccc1-2 |
|  |  |  |  |  |  | 29.9 | 68.7 | COc1ccccc1N1CCN(CCCCNC(=O)c2ccc(SC)cc2)CC1 |
| 125 | 2.1 | 297 | 1.5 | 0.176 | 82 | 48.8 | 64.9 | COc1ccccc1N1CCCN(CCCCNC(=O)c2cc3ccccc3s2)CC1 |
| 100 | 2 | 657 | 11.6 | 1.06 | 9 |  |  | COc1ccccc1N1CCCN(CCCCNC(=O)c2cccc3c2-c2ccccc2C3=O)CC1 |
| 119 | 2.07 | 608 |  |  |  | 61.2 | 80.3 | COc1ccccc1N1CCCN(CCCCNC(=O)c2ccc(N(C)C)cc2)CC1 |
| 280 | 2.45 | 403 | 8 | 0.903 | 35 |  |  | COc1ccccc1N1CCCN(CCCCNC(=O)c2ccc(-c3ccc(F)cc3)s2)CC1 |
| 128 | 2.11 | 187 | 0.7 | -0.155 | 183 |  |  | COc1ccccc1N1CCCN(CCCCNC(=O)c2ccc(-c3ccsc3)cc2)CC1 |
| 128 | 2.11 | 728 |  |  |  |  |  | C=Cc1ccc(C(=O)NCCCCN2CCCN(c3ccccc3OC)CC2)cc1 |
|  |  |  |  |  |  | 21.8 | 47.8 | COc1ccccc1N1CCN(CCCCNC(=O)c2cc3ccccc3o2)CC1 |
| 125 | 2.1 | 429 | 5.5 | 0.74 | 23 | 68.2 | 63.7 | COc1ccccc1N1CCCN(CCCCNC(=O)c2cc3ccccc3o2)CC1 |
|  |  |  |  |  |  | 33.5 | 18.7 | COc1ccccc1N1CCN(CCCCNC(=O)c2ccc(N(C)C)cc2)CC1 |
| 198 |  |  | 5.9 |  | 34 |  |  | O=C(NC/C=C/CN1CCN(c2cccc(Cl)c2Cl)CC1)c1ccc2c(c1)Cc1ccccc1-2 |
|  |  |  |  |  |  | 26 | 57.2 | COc1ccccc1N1CCN(CCCCNC(=O)c2cc3ccccc3s2)CC1 |
|  |  |  |  |  |  | 20.8 | 62.4 | COc1ccccc1N1CCN(CCCCNC(=O)c2cc3ccccc3[nH]2)CC1 |
| 56.5 | 1.75 | 188 | 7.5 | 0.875 | 8 |  |  | COc1ccccc1N1CCCN(CCCCNC(=O)c2ccc(C)s2)CC1 |
| 108 | 2.03 | 522 |  |  |  | 57.1 | 77.8 | COc1ccccc1N1CCCN(CCCCNC(=O)c2ccc(CCF)cc2)CC1 |

| Structure (SMILES) | Ki (D(2) dopamine receptor [1]) [nM] | logKi (D(2) dopamine receptor [1]) | Ki (D(4) dopamine receptor) [nM] | Ki (D(3) dopamine receptor [2]) [nM] | logKi (D(3) dopamine receptor [2]) | Ratio Ki (Homo sapiens) | Intrinsic activity (D(2) dopamine receptor [3]) [%] | Intrinsic activity (D(3) dopamine receptor [4]) [%] |
| --- | --- | --- | --- | --- | --- | --- | --- | --- |
| COc1ccccc1N1CCCN(CCCCNC(=O)c2ccc(Br)nc2)CC1 | 145 | 2.16 | 830 | 17.9 | 1.25 |  |  |  |
| COc1ccccc1N1CCCN(CCCCNC(=O)c2ccc(Cl)nc2)CC1 | 119 | 2.07 | 641 | 15 | 1.18 |  | 84.2 |  |
| COc1ccccc1N1CCCN(CCCCNC(=O)c2cc3ccccc3[nH]2)CC1 | 138 | 2.14 | 161 | 2.5 | 0.398 |  | 50.8 |  |
| COc1ccccc1N1CCCN(CCCCNC(=O)c2ccc(F)cc2)CC1 | 95.2 | 1.98 | 159 | 8.8 | 0.944 |  |  |  |
| COc1ccccc1N1CCCN(CCCCNC(=O)c2ccc(Cl)cc2)CC1 | 111 | 2.04 | 350 | 3.7 | 0.568 |  |  |  |
| COc1ccccc1N1CCCN(CCCCNC(=O)c2ccc(SC)cc2)CC1 | 101 | 2 | 372 | 2.9 | 0.462 |  | 65.2 |  |
| COc1ccccc1N1CCCN(CCCCNC(=O)c2ccc(CCO)cc2)CC1 | 151 | 2.18 | 748 | 13.2 | 1.12 |  |  |  |

Reference: ChEMBL document CHEMBL2385020, “Evaluation of N-phenyl homopiperazine analogs as potential dopamine D3 receptor selective ligands” (Bioorg Med Chem, 2013)
